Reference: ChEMBL document CHEMBL4825692, “Benzofuranyl-2-imidazoles as imidazoline I2 receptor ligands for Alzheimer's disease” (Eur J Med Chem, 2021)

What was measured:
[1] = target: T1, Adrenergic receptor alpha-2 (Homo sapiens, UniProt P08913+P18825+P18089); assay: Displacement of [3H]-RX821002 from adrenergic alpha 2 receptor in post-mortem human brain frontal cortex membrane measured after 30 mins by liquid scintillation counting spectrometry; assay type: cell membranes
T1 sequence (P08913 whole entry): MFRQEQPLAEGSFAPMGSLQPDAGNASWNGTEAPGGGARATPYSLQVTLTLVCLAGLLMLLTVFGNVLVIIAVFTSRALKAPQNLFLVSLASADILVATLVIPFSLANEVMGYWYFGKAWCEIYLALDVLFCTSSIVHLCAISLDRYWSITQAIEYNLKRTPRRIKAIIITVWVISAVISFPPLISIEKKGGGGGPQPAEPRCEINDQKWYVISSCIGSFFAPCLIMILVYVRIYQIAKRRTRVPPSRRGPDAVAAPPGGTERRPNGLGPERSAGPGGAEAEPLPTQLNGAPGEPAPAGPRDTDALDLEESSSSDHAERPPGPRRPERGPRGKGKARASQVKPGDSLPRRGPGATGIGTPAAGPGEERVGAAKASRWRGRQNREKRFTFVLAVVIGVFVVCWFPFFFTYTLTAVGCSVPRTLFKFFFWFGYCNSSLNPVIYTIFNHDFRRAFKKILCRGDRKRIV
T1 sequence (P18825 whole entry): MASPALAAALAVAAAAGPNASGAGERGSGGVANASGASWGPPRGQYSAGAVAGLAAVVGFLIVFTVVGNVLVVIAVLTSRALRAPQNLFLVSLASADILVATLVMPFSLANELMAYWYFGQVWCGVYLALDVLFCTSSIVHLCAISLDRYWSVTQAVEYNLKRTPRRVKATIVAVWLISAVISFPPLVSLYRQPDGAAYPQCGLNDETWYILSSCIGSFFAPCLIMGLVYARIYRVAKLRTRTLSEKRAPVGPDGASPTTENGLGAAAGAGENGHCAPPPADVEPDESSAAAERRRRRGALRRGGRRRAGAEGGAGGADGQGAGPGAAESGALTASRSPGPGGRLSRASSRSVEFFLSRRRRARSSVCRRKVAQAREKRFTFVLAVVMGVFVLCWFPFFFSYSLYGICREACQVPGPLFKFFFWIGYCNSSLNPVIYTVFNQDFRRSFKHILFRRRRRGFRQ
T1 sequence (P18089 whole entry): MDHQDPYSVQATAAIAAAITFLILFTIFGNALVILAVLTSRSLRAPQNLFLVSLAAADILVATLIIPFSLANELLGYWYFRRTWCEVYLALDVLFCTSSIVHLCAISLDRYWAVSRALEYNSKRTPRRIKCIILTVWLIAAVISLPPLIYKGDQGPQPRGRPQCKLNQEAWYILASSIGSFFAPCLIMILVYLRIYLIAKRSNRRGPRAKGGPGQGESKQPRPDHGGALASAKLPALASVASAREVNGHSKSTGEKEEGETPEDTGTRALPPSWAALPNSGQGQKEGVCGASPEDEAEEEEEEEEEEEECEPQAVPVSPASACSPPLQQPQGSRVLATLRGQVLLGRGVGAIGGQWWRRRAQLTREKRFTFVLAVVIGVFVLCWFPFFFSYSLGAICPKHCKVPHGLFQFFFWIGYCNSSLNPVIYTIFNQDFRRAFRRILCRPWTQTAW

[2] = Cytotoxicity against human DND41 cells at 100 uM by real time IncuCyte proliferation assay; assay type: cell-based; conditions: dnd41, 100 µM
Procedure, shortened: (§1)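 Adherent lines (LN-229, Capan-1, HCT-116, NCI-H460) seeded at 500–1500 cells/well and treated after overnight attachment. Suspension lines (HL-60, K-562, Z-138, DND-41) seeded at 2500–5500 cells/well directly with compound. Highest concentration 100 μM; proliferation tracked by real-time IncuCyte imaging over 72 h at 37 °C.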

Homo sapiens [3] = organism: Homo sapiens; assay: Displacement of [3H]2-BFI from imidazoline I2 receptor in post-mortem human brain frontal cortex membrane assessed as occupancy at high affinity site measured after 45 mins by liquid scintillation counting spectrometry
[4] = Displacement of [3H]2-BFI from imidazoline I2 receptor high affinity site in post-mortem human brain frontal cortex membrane two site model measured after 45 mins by liquid scintillation counting spectrometry
HL-60 = assay: Cytotoxicity against human HL-60 cells at 100 uM by real time IncuCyte proliferation assay; assay type: cell-based; conditions: hl-60, 100 µM; procedure, shortened: as §1
[5] = Displacement of [3H]2-BFI from imidazoline I2 receptor in post-mortem human brain frontal cortex membrane one site model measured after 45 mins by liquid scintillation counting spectrometry
NCI-H460 = assay: Cytotoxicity against human NCI-H460 cells at 100 uM by real time IncuCyte proliferation assay; assay type: cell-based; conditions: nci-h460, 100 µM; procedure, shortened: as §1
LN-229 = assay: Cytotoxicity against human LN-229 cells at 100 uM by real time IncuCyte proliferation assay; assay type: cell-based; conditions: ln-229, 100 µM; procedure, shortened: as §1
Homo sapiens [6] = organism: Homo sapiens; assay: Selectivity index, ratio of pKi for displacement of [3H]2-BFI from imidazoline I2 receptor in post-mortem human brain frontal cortex membrane to pKi for displacement of [3H]-RX821002 from adrenergic alpha 2 receptor in post-mortem human brain frontal cortex membrane; assay type: cell membranes
HCT-116 = assay: Cytotoxicity against human HCT-116 cells at 100 uM by real time IncuCyte proliferation assay; assay type: cell-based; conditions: hct-116, 100 µM; procedure, shortened: as §1
[7] = Displacement of [3H]2-BFI from imidazoline I2 receptor low affinity site in post-mortem human brain frontal cortex membrane two site model measured after 45 mins by liquid scintillation counting spectrometry
CAPAN-1 = assay: Cytotoxicity against human CAPAN-1 cells at 100 uM by real time IncuCyte proliferation assay; assay type: cell-based; conditions: capan-1, 100 µM; procedure, shortened: as §1
Z-138 = assay: Cytotoxicity against human Z138 cells at 100 uM by real time IncuCyte proliferation assay; assay type: cell-based; conditions: z-138, 100 µM; procedure, shortened: as §1
K562 = assay: Cytotoxicity against human K562 cells at 100 uM by real time IncuCyte proliferation assay; assay type: cell-based; conditions: k562, 100 µM; procedure, shortened: as §1
[8] = Permeability of compound by PAMPA-BBB assay; assay type: ADME
[9] = Displacement of [3H]clonidine from imidazoline I1 receptor high affinity site in human hypothalamic membranes measured after 30 mins by liquid scintillation counting spectrometry; assay type: cell membranes, Hypothalamus, Membrane
[10] = Displacement of [3H]clonidine from imidazoline I1 receptor low affinity site in human hypothalamic membranes measured after 30 mins by liquid scintillation counting spectrometry; assay type: cell membranes, Hypothalamus, Membrane

Row | pKi [1] | Activity (Homo sapiens [3]) | pKi [4] | pKi [5] | Selectivity Index (Homo sapiens [6]) | pKi [7] | Papp [8] | Ki [9] | Ki [10] | SMILES | Activity [2] | Activity (HL-60) | Activity (NCI-H460) | Activity (LN-229) | Activity (HCT-116) | Activity (CAPAN-1) | Activity (Z-138) | Activity (K562)
1 | 3.17 | 12% | 9.13 | 5.26 | 123 | 5.11 | 14.8 ×10⁻⁶ cm/s | – | – | CCn1ccnc1-c1cc2ccc(OC)cc2o1.Cl | Non-Toxic | Non-Toxic | Non-Toxic | Non-Toxic | Non-Toxic | Non-Toxic | Non-Toxic | Non-Toxic
2 | 4.21 | 35% | 6.95 | 4.96 | 6 | 4.16 | 12.4 ×10⁻⁶ cm/s | – | – | CCn1ccnc1-c1cc2cc(OC)ccc2o1.Cl | Non-Toxic | Non-Toxic | Non-Toxic | Non-Toxic | Non-Toxic | Non-Toxic | Non-Toxic | Non-Toxic
3 | 3.01 | 46% | 6.77 | 5.88 | 741 | 4.58 | 7.6 ×10⁻⁶ cm/s | – | – | COc1ccc2cc(-c3ncc[nH]3)oc2c1.Cl | Non-Toxic | Non-Toxic | Non-Toxic | Non-Toxic | Non-Toxic | Non-Toxic | Non-Toxic | Non-Toxic
4 | 3.77 | 22% | 7.09 | 5.05 | 19 | 4.72 | 19.2 ×10⁻⁶ cm/s | – | – | CCn1ccnc1-c1cc2ccccc2o1.Cl | Non-Toxic | Non-Toxic | Non-Toxic | Non-Toxic | Non-Toxic | Non-Toxic | Non-Toxic | Non-Toxic

Continued, molecule first:

Row | SMILES | pKi [1] | Activity (Homo sapiens [3]) | pKi [4] | pKi [5] | Selectivity Index (Homo sapiens [6]) | pKi [7] | Papp [8] | Ki [9] | Ki [10] | Activity [2] | Activity (HL-60) | Activity (NCI-H460) | Activity (LN-229) | Activity (HCT-116) | Activity (CAPAN-1) | Activity (Z-138) | Activity (K562)
5 | c1ccc2c(c1)OCC(C1=NCCN1)O2 (centres undefined) [IDAZOXAN] | – | 40% | 7.87 | 7.41 | – | 5.76 | 3.3 ×10⁻⁶ cm/s | – | – | Non-Toxic | Non-Toxic | Non-Toxic | Non-Toxic | Non-Toxic | Non-Toxic | Non-Toxic | Non-Toxic
6 | Brc1ccc2oc(-c3ncc[nH]3)cc2c1.Cl | 4.92 | 20% | 8.63 | 6.28 | 23 | 5.85 | 20.3 ×10⁻⁶ cm/s | – | – | Non-Toxic | Non-Toxic | Non-Toxic | Non-Toxic | Non-Toxic | Non-Toxic | Non-Toxic | Non-Toxic
7 | Cl.Oc1ccc2cc(-c3ncc[nH]3)oc2c1 | 3.76 | – | – | 5.48 | 52 | – | 0.1 ×10⁻⁶ cm/s | – | – | Non-Toxic | Non-Toxic | Non-Toxic | Non-Toxic | Non-Toxic | Non-Toxic | Non-Toxic | Non-Toxic
8 | COc1nc(C)nc(Cl)c1NC1=NCCN1 [MOXONIDINE] | – | – | – | – | – | – | – | 0.0002 µM | 12 µM | – | – | – | – | – | – | – | –
9 | Cl.Cn1ccnc1-c1cc2ccccc2o1 | 3.75 | 38% | 6.99 | 5.98 | 170 | 5.35 | 17.4 ×10⁻⁶ cm/s | – | – | Non-Toxic | Non-Toxic | Non-Toxic | Non-Toxic | Non-Toxic | Non-Toxic | Non-Toxic | Non-Toxic
10 | Cl.Oc1ccc2oc(-c3ncc[nH]3)cc2c1 | 3.84 | 29% | 9.57 | 4.87 | 11 | 4.6 | 0.32 ×10⁻⁶ cm/s | – | – | Non-Toxic | Non-Toxic | Non-Toxic | Non-Toxic | Non-Toxic | Non-Toxic | Non-Toxic | Non-Toxic
11 | COc1ccc2oc(-c3ncc[nH]3)cc2c1.Cl | 3.94 | – | – | 6.41 | 295 | – | 8.3 ×10⁻⁶ cm/s | – | – | Non-Toxic | Non-Toxic | Non-Toxic | Non-Toxic | Non-Toxic | Non-Toxic | Non-Toxic | Non-Toxic
12 | c1ccc2oc(C3=NCCN3)cc2c1 | 4.58 | 58% | 9.08 | 8.31 | 5370 | 7.15 | 6.1 ×10⁻⁶ cm/s | – | – | Non-Toxic | Non-Toxic | Non-Toxic | Non-Toxic | Non-Toxic | Non-Toxic | Non-Toxic | Non-Toxic
